ChEMBL document CHEMBL2176910, “Identification of small molecule inhibitors of amyloid β-induced neuronal apoptosis acting through the imidazoline I(2) receptor” (J Med Chem, 2012)
Activity calls are given as the source filed them. No cut-off for these calls is given here.

Assays:
Hippocampal neuron [1] = experiment: (§1) Neuroprotective activity in mouse hippocampal neurons assessed as Abeta-induced neuronal apoptosis at 30 uM pre-incubated for 4 hrs before Abeta challenge for 72 hrs by TUNEL assay (reference value: 100%); type: functional; conditions: Hippocampus
Method in brief: (§2)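 Aggregated Aβ (20 μM, 72 h) was applied to primary mouse hippocampal neurons with or without compound at 30 μM. Apoptosis was scored by TUNEL as the percentage of positive nuclei among total nuclei, referred to Aβ alone (100%). Medium-only cells were the negative control and DNase the positive control. n = 4, mean ± SEM, two-tailed Student's test.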

Mus musculus = species on record: Mus musculus; experiment: Inhibition of imidazole receptor 2 in mouse hippocampal neurons assessed as reduction in tPA-induced Erk1/2 activation at 30 uM pre-incubated for 4 hrs before tPA stimulation by ELISA; conditions: Hippocampus
Method in brief: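 Primary mouse hippocampal neurons were stimulated with tPA (20 μg/mL, 1 h) with or without compound at 30 μM. Phospho-Erk1/2 was measured by ELISA with a phospho-specific antibody and normalized to total Erk1/2. Untreated cultures set the lower limit and tPA alone the upper limit.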

Rattus norvegicus [2] = species on record: Rattus norvegicus; experiment: Displacement of [3H]idazoxan from rat cerebral cortex imidazole receptor 2 at 10 uM in presence of 1 uM yohimbine; type: tissue-based
Rattus norvegicus [3] = species on record: Rattus norvegicus; experiment: Displacement of [3H]2-BFI from rat imidazole receptor 2 in rat whole brain at 10 uM in presence of 1 uM yohimbine
[4] = Inhibition of radioligand binding to N-methyl D-aspartate receptor phencyclidine binding site at 10 uM
Method in brief: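 Radioligand binding panel. Values are average percentages of inhibition of specific binding, measured against potent standard ligands for each target.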

Hippocampal neuron [5] = experiment: Neuroprotective activity against Abeta-induced neuronal apoptosis in mouse hippocampal neurons assessed as reduction in total neuronal nuclei level at 30 uM pre-incubated for 4 hrs before Abeta challenge for 72 hrs by immunofluorescence microscopy; type: functional, tissue-based; conditions: Hippocampus
Method in brief: (§3)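 Primary mouse hippocampal neurons were exposed to Aβ (20 μM, 72 h) alone or with compound. Double immunofluorescence microscopy was then run for DNA fragmentation (TUNEL, green) and total neuronal nuclei (NeuN, red), with merged images. DNase-treated cells served as positive control.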

Hippocampal neuron [6] = experiment: Neuroprotective activity against Abeta-induced neuronal apoptosis in mouse hippocampal neurons assessed as reduction in DNA fragmentation at 30 uM pre-incubated for 4 hrs before Abeta challenge for 72 hrs by immunofluorescence microscopy; type: functional, tissue-based; conditions: Hippocampus; method in brief: as §3
[7] = as §1; type: functional, Hippocampus, Hippocampal neuron; method in brief: as §2

Compound | Activity (Hippocampal neuron [1]) | inhibition of tPA-induced Erk1/2 activation (active/inactive call) (Mus musculus) | inhibition [4] | further results
CN1Cc2ccccc2C2CCc3ccccc3C21 (configuration not stated) | inactive | Active | – | –
c1ccc(-c2ncc3cc(-n4ccnc4)ccc3n2)cc1 | – | – | – | inhibition (Rattus norvegicus [2]): 66%; inhibition (Rattus norvegicus [3]): 92%
CC12CC3CC(C)(C1)CC(N)(C3)C2 [MEMANTINE] | – | Active | 92% | Activity (Hippocampal neuron [5]): Active; Activity (Hippocampal neuron [6]): Active; Activity [7]: 42.3%
CN1CCCC2(CCCNC2)C1 (configuration not stated) | inactive | Active | – | –
c1ccc(C2NCCc3ccccc32)cc1 (configuration not stated) | inactive | Active | 69% | –
c1ccc(C2NCCc3sccc32)cc1 (configuration not stated) | Active | Active | – | –
CN1CCn2cccc2C1c1ccccc1 (configuration not stated) | Active | Active | – | –
C[C@]12N[C@H](Cc3ccccc31)c1ccccc12 | – | – | 98% | inhibition (Mus musculus): Active
c1csc(C2NCCc3ccccc32)c1 (configuration not stated) | Active | Active | – | –
